Measured values taken from PMC5388449 (Journal of electroanalytical chemistry (Lausanne, …, 2016).
Like-named read-outs stand apart in the source and are kept apart here.

Key:
Concanavalin A (Con A) = Concanavalin A (Con A) (Canavalia ensiformis, UniProt P02866); experiment: biochemical; assay type: binding, Canavalia ensiformis (Jack Bean); settings: for ΔRct (Rct after Con A immobilization – Rct before): single-component SAM on gold wire
Con A [1] = settings: QCM, cited from earlier work
Con A [2] = settings: SPR, cited from earlier work
peanut agglutinin (PNA) = molecular target: T1, peanut agglutinin (PNA) (Arachis hypogaea, UniProt P02872); experiment: EIS negative control: PNA exposed to SAMs of thiolated mannosides on gold wire; assay type: binding; settings: single-component SAM of Man-C8-SH on gold wire, 0.5 μM PNA
T1 sequence (P02872 24-273): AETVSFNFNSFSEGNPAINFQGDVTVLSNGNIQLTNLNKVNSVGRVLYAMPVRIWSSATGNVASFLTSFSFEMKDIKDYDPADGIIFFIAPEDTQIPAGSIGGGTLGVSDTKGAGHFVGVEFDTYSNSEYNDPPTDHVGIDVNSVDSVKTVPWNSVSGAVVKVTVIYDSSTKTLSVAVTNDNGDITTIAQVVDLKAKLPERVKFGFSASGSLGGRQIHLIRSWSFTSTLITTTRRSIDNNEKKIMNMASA
Method in brief: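 Gold wires cleaned in nitric acid, then 0.5 M NaBH4 for 17 h. SAMs formed from thiolated mannoside, alone or with TEG-SH (1.0 mM total in methanol), 17 h at room temperature. Lectin in 10 mM Tris pH 7.4 with 0.1 M NaCl, 1 mM CaCl2, 1 mM MnCl2; 1 h at room temperature, then rinsed. EIS run at 5.0 mm exposed wire in 5 mM 1:1 ferri/ferrocyanide in 10 mM Tris pH 7.4, 100 kHz–1 Hz, 0.22 V vs Ag/AgCl. Rct obtained by Randles-circuit fit of Nyquist plots.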

Con A [3] = settings: ITC, depending on ligand density on nanoparticles surface; cited from earlier work
Con A [4] = settings: ITC, in solution; cited from earlier work

Work on `OC[C@H]1O[C@H](O[C@@H]2[C@H](O)[C@@H](OCCCCCCCCS)O[C@H](CO)[C@H]2O)[C@@H](O)[C@@H](O)[C@@H]1O` [B, 8-Mercaptooctyl 3-O-(α-D-mannopyranosyl)-α-D-mannopyranoside] yielded a Kd (Concanavalin A (Con A)) of 75 ± 20 nM.

In the case of `OC[C@H]1OC(O)[C@@H](O)[C@@H](O)[C@@H]1O` (stereo partly shown) [mannose], the Kd (Con A [1]; 1:2 binding of Con A to mannose) is given as 71 nM, the Kd (Con A [1]; mannose–Con A interaction) is given as 250 to 400 nM and the Kd (Con A [2]; mannose functionalized on a gold surface, multivalent interactions) is given as 78 nM. The Kd (Con A [2]; mannose–Con A interaction) was 135 to 400 nM.

`OC[C@H]1O[C@H](OC[C@H]2O[C@H](OCCCCCCCCS)[C@@H](O)[C@@H](O)[C@@H]2O[C@H]2O[C@H](CO)[C@@H](O)[C@H](O)[C@@H]2O)[C@@H](O)[C@@H](O)[C@@H]1O` [E, 8-Mercaptooctyl 4,6-di-O-(α-D-mannopyranosyl)-α-D-mannopyranoside] showed a Hill coefficient (Concanavalin A (Con A)) of 0.50 ± 0.06, a Kd (Concanavalin A (Con A)) of 81 ± 31 nM and an LOD (Concanavalin A (Con A)) of 11 nM.

`OC[C@H]1O[C@H](OC[C@H]2O[C@H](OCCCCCCCCS)[C@@H](O)[C@@H](O[C@H]3O[C@H](CO)[C@@H](O)[C@H](O)[C@@H]3O)[C@@H]2O)[C@@H](O)[C@@H](O)[C@@H]1O` [D, 8-Mercaptooctyl 3,6-di-O-(α-D-mannopyranosyl)-α-D-mannopyranoside] gave a Hill coefficient (Concanavalin A (Con A)) of 0.55 ± 0.05, a Kd (Concanavalin A (Con A)) of 30 ± 5 nM and an LOD (Concanavalin A (Con A)) of 13 nM.

With `OC[C@H]1O[C@H](OC[C@H]2O[C@H](OCCCCCCCCS)[C@@H](O)[C@@H](O)[C@@H]2O)[C@@H](O)[C@@H](O)[C@@H]1O` [C, 8-Mercaptooctyl 6-O-(α-D-mannopyranosyl)-α-D-mannopyranoside] the Hill coefficient (Concanavalin A (Con A)) was 0.73 ± 0.17, the Kd (Concanavalin A (Con A)) was 14 ± 4 nM and the LOD (Concanavalin A (Con A)) was 6 nM.

For `OC[C@H]1O[C@H](OCCCCCCCCS)[C@@H](O)[C@@H](O)[C@@H]1O` [A, 8-mercaptooctyl α-D-mannopyranoside], the “increase in Rct value” (peanut agglutinin (PNA)) was “negligible increase”, the Kd (Concanavalin A (Con A)) was 70 ± 19 nM and the ΔRct (Concanavalin A (Con A); mixed SAM 1:4 Man-C8-SH/TEG-SH on gold wire, 0.5 μM Con A, 1 h) was 495 ± 15 Ω. The “ΔRct (Rct after Con A immobilization – Rct before)” value (Concanavalin A (Con A); 0.5 μM Con A, 1 h) was 299 ± 51 Ω.

For dimannose, the Kd (Con A [3]) is given as 35 to 175 nM.

For `OCCOCCOCCS` [TEG-SH, 8-mercapto-3,6-dioxaoctanol, reference compound], the “ΔRct (Rct after Con A immobilization – Rct before)” value (Concanavalin A (Con A); 0.5 μM Con A, 1 h) was 63 ± 13 Ω.

In the case of `CO[C@H]1O[C@H](CO)[C@@H](O)[C@H](O)[C@@H]1O` [methyl α-D-mannopyranoside], the Ka (Con A [4]) is listed as 0.82 × 10^4 and the Kd (Con A [4]) is listed as 122000 nM.
